Active and inactive are the calls of the source. The calls are words filed in the database; no cut-off is given here.

Data on three compounds can be found in ChEMBL document CHEMBL5113395, “Azetidin-2-one-based small molecules as dual hHDAC6/HDAC8 inhibitors: Investigation of their mechanism of action and impact of dual inhibition profile on cell viability” (Eur J Med Chem, 2022).

In data set [1] the target is T1, Polyamine deacetylase HDAC10 (Homo sapiens, UniProt Q969S8).
T1 sequence (Q969S8 whole entry): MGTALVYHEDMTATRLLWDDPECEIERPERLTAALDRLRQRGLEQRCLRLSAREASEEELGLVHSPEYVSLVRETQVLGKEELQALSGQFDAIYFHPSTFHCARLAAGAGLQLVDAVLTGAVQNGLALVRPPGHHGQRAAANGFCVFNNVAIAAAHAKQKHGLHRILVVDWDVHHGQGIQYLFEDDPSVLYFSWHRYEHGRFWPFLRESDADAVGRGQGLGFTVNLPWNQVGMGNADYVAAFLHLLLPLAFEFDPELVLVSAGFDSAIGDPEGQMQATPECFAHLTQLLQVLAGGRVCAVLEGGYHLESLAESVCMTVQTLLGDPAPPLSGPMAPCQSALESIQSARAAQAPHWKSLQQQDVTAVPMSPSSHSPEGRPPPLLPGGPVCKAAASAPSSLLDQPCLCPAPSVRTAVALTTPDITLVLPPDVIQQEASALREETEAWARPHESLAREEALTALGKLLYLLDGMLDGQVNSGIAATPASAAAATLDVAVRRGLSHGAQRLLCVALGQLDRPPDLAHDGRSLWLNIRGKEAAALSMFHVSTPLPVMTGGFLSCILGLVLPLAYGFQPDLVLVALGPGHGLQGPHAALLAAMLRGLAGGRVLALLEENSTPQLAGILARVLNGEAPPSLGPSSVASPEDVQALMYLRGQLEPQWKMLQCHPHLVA
Nature of the data set: Inhibition of recombinant human N-terminal FLAG tagged HDAC10 expressed in baculovirus infected Sf9 insect cells using fluorogenic substrate measured after 30 mins by fluorescence plate reader analysis.

The subject of data set [2] is HCT-116. The data set is described as follows: Antiproliferation activity against human HCT-116 cells assessed as reduction in cell viability at 5 to 50 uM measured after 48 hrs by MTT assay. It counts as functional, cell-based. Conditions: dose 5-50 µM. The method in brief:
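HCT116 cells in DMEM with 10% heat-inactivated FBS were seeded at 3×10^4 cells/well and treated in triplicate at 1, 5, 10 and 50 µM for 24 and 48 h. MTT at 0.5 mg/mL was added for 3 h, formazan was dissolved in DMSO, and absorbance was read at 570 nm.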

The target of data set [3] is T2, Protein deacetylase HDAC6 (Homo sapiens, UniProt Q9UBN7).
T2 sequence (Q9UBN7 whole entry): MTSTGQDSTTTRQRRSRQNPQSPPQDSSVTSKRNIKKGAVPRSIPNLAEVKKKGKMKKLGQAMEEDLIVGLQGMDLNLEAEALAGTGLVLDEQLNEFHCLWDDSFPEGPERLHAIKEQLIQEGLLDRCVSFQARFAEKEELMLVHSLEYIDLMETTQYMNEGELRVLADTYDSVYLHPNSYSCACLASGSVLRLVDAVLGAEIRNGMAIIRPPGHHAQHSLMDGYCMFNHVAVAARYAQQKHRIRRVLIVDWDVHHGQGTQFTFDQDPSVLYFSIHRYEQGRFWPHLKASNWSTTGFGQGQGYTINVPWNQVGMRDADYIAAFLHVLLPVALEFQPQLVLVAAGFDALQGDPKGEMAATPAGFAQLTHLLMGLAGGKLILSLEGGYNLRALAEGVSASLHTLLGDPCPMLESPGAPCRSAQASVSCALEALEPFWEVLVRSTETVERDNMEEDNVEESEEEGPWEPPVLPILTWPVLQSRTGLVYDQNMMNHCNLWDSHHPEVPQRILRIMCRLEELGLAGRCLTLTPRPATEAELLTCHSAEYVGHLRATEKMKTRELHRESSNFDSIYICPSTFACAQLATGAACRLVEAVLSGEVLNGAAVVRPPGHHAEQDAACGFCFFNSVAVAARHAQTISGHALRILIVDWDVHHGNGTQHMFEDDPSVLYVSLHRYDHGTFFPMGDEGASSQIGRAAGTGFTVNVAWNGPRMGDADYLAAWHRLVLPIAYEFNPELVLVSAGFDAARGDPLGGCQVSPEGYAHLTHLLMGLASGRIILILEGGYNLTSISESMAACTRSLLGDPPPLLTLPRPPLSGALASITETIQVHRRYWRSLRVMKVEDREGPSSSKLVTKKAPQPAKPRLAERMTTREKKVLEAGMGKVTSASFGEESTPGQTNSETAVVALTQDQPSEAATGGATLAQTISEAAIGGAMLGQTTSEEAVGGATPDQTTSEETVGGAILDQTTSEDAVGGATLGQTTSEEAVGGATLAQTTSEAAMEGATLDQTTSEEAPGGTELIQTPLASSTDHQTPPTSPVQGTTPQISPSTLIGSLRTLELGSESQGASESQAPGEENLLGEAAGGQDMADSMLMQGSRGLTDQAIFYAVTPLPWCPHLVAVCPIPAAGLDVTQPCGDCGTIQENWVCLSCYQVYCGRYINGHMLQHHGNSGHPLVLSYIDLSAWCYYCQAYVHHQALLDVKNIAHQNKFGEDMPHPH
Nature of the data set: Inhibition of recombinant human full length N-terminal GST-tagged HDAC6 expressed in Sf9 cells using ZMAL (Z-(Ac)Lys-AMC as substrate measured after 90 mins by fluorescence plate reader analysis.

Data set [4] deals with T3, Histone deacetylase 8 (Homo sapiens, UniProt Q9BY41).
T3 sequence (Q9BY41 whole entry): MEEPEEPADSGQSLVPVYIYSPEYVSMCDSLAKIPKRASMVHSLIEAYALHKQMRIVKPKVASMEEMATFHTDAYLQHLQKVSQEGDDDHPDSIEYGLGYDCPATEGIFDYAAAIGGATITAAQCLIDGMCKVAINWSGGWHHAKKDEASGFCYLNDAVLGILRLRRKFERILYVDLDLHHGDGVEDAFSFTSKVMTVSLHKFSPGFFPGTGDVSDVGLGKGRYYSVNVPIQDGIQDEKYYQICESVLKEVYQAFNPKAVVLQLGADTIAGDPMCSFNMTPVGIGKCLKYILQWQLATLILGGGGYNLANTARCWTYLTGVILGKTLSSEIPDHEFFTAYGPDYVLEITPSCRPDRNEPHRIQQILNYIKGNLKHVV
Nature of the data set: Inhibition of recombinant human HDAC8 using FLUOR DE LYS as substrate preincubated for 15 mins followed by substrate addition measured after 1 hrs by fluorescence plate reader analysis. A digest of the protocol: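 Kit recombinant human HDAC8 (0.45 U/reaction) was preincubated 15 min with compound (0.5% DMSO; DMSO-only control). Fluor de Lys substrate was then added at 50 µM final and the reaction ran 1 h at 30 °C. It was quenched with 2 µM TSA in Developer II for a further 1 h at 30 °C, and fluorescence read at ex 370/em 450 nm. IC50 came from nonlinear dose–response fitting.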

Data set [5] can be described thus: Cytotoxicity against mouse NIH3T3 cells assessed as inhibition of cell growth by neutral red uptake assay.
In data set [6] the target is Histone deacetylase 1 (Homo sapiens, UniProt Q13547). Nature of the data set: Inhibition of recombinant human full length C-terminal FLAG/His-tagged HDAC1 expressed in Sf9 insect cells using ZMAL (Z-(Ac)Lys-AMC as substrate measured after 90 mins by fluorescence plate reader analysis.
Sequence of Histone deacetylase 1 (Q13547 whole entry): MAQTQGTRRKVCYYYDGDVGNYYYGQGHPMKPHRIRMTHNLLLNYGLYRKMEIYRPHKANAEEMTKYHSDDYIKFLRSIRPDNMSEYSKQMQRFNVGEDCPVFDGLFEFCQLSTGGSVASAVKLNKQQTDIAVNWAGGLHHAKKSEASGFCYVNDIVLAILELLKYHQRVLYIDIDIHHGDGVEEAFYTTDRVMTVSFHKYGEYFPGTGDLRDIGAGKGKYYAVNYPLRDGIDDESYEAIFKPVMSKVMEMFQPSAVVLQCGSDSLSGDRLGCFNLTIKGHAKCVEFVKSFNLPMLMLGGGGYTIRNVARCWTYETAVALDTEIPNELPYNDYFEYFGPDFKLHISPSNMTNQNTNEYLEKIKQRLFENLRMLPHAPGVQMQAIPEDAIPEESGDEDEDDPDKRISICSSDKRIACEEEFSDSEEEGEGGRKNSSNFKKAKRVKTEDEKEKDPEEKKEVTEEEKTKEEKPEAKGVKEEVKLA

In the case of `O=C(NO)c1ccc(CNC(=O)N2CCC(N3C(=O)[C@H](c4ccccc4)[C@H]3c3ccccc3)CC2)cc1` (racemic), the IC50 in data set [1] came to 6.6 µM; in data set [3], 0.021 µM; in data set [4], 0.042 µM; in data set [6] it was 4.2 µM. Also, the result in data set [2] was Active. Moreover, the CC50 in data set [5] amounted to 101 µM.
On to `O=C(NO)c1ccc(CC(=O)N2CCC(N3CC(c4ccccc4)(c4ccccc4)C3=O)CC2)cc1`, for which the IC50 turned out to be 5.1 µM in data set [1], 0.091 µM in data set [3], 0.113 µM in data set [4] and 9.7 µM in data set [6]. Besides, the result in data set [2] was Active. In addition, in data set [5], the CC50 was found to be 48 µM.
As for `O=C(NO)c1ccc(CNC(=O)N2CCC(N3CC(c4ccccc4)(c4ccccc4)C3=O)CC2)cc1`, the IC50 in data set [1] worked out at 6.5 µM; in data set [3] it was 0.0034 µM; in data set [4] it was 0.099 µM; in data set [6] it was 4.3 µM. Further, the outcome in data set [2] was Active. In addition, the CC50 in data set [5] turned out to be 40 µM.
